Results collected from several papers.
Each line is one published result; the experiments were not run side by side.
Target: Serine/threonine-protein kinase TAO2 (TAOK2, Homo sapiens, UniProt Q9UL54)
One construct used (Q9UL54 1-1235): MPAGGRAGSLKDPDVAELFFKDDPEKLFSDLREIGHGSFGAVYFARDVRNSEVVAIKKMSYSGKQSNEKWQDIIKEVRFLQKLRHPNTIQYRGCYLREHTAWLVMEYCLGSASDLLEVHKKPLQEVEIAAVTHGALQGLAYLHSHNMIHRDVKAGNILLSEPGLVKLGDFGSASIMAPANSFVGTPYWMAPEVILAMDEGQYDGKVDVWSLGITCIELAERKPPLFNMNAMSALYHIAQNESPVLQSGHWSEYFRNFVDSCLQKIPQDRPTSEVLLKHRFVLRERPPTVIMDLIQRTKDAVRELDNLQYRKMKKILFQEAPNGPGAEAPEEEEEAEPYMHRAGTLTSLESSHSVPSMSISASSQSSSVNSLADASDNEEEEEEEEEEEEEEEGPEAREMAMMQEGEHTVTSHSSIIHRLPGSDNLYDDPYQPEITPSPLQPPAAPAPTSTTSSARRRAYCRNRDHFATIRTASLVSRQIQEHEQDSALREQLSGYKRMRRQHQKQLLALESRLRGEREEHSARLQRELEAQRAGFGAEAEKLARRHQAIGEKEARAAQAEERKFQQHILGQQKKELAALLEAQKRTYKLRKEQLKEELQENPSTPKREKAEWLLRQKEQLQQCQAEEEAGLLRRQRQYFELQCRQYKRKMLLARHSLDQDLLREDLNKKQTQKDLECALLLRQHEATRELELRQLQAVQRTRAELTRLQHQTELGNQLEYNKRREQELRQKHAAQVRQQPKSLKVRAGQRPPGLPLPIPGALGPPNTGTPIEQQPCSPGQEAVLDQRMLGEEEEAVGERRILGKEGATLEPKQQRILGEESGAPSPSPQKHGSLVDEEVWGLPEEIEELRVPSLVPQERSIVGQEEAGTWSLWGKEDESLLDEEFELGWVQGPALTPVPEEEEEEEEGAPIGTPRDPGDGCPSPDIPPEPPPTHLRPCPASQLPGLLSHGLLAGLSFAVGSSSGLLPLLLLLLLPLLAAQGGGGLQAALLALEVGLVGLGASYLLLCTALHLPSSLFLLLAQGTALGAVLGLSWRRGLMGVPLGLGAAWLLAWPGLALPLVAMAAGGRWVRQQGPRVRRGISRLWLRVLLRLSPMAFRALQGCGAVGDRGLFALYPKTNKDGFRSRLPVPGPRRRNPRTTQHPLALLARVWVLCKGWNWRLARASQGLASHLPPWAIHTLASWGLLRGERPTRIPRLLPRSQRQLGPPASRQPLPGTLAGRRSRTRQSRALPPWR

Compound	assay	conditions	remaining binding
CC1CCCN1c1nccc(-c2cnn3ncccc23)n1 (stereo not shown)	binding	1 µM	100%
O=C(c1ccc(Nc2nccc(-c3cc4ccccc4s3)n2)cc1)N1CCC(N2CCCC2)CC1	binding, competition with immobilised ligand	1 µM	71%
C[C@@H](c1ccc(-n2cnc3c(N)ncnc32)cc1)N1CCc2nn(C)c(Cc3ccccc3)c2C1=O	binding, competition with immobilised ligand	0.1 µM	70%
CNCc1ccccc1-c1csc([C@H](C)Nc2nc(C)nc3cc(OC)c(OC)cc23)c1	cell-free assay, competition with immobilised ligand	1 µM	90%
COc1ccnn2ncc(-c3ccnc(N(C)C)n3)c12	binding	1 µM	85%
O=C(NCC1CCOCC1)c1n[nH]cc1NC(=O)c1c(F)cccc1F	binding, competition with immobilised ligand	1 µM	100%
CN(C)c1nccc(-c2cnn3ncccc23)n1	binding	1 µM	85%
O=C(NCCCN1CCOCC1)c1ccc(Nc2ncc(Cl)c(-c3ccc(Cl)s3)n2)cc1	binding, competition with immobilised ligand	1 µM	69%
Cn1nc(C(=O)NCc2ccc(C(=O)O)cc2)cc1-c1ccc2[nH]ccc2c1	cell-free assay, competition with immobilised ligand	0.1 µM	82%
Nc1ncc2c(n1)-c1c([nH]c3ccc(C#CC4CC4)cc13)CCCC2	binding, competition with immobilised ligand	1 µM	90%
FC(F)(F)Oc1cccc(-c2cnc3ccc(-c4ccncc4)nn23)c1	binding, competition with immobilised ligand	5 µM	100%
c1cnn2ncc(-c3ccnc(N4CCC45COC5)n3)c2c1	binding	1 µM	71%
Cc1nc(C2CCN(C(=O)c3ccc(OC(F)(F)F)cc3N)CC2)c2ncc(N3CCN(C)CC3)cc2n1	cell-free assay, competition with immobilised ligand	1 µM	100%
CN(C)c1ncc(F)c(-c2cnn3ncccc23)n1	binding	1 µM	79%
CCc1ccccc1C(=O)Nc1n[nH]c2c(C)c(F)c(C3C(C#N)=C(C)N(C)C(C)=C3C#N)cc12	cell-free assay, competition with immobilised ligand	1 µM	96%
Cc1cnc(Nc2ccc(C(=O)N3CCC(N4CCCC4)CC3)cc2)nc1-c1cc2ccccc2s1	binding, competition with immobilised ligand	1 µM	29%
O=S(=O)(NC1CCC(c2cc(F)ccc2F)(S(=O)(=O)c2ccc(Cl)cc2)CC1)C(F)(F)F (stereo not shown)	cell-free assay, competition with immobilised ligand	1 µM	100%
CNC(=O)[C@@H]1CC[C@@H](n2c(-c3ccc4cnccc4c3)nc3ccc(C(=O)NCc4cccc(C(N)=O)c4)cc32)C1	binding, competition with immobilised ligand	1 µM	98%
C[C@H]1CCN(c2nccc(-c3cnn4ncccc34)n2)C1	binding	1 µM	70%
CC(=O)Nc1c(C(C)=O)c(=O)n(C)c2nc(-c3ccc(Cl)cc3Cl)c(-c3ccc(Cl)cc3)cc12	cell-free assay, competition with immobilised ligand	1 µM	88%
N[C@@H]1CCN(c2nccc(-c3cnn4ncccc34)n2)C1	binding	1 µM	100%
O=C(O)[C@H]1[C@H](Cn2nnc3ccccc3c2=O)CC[C@@H]1C(=O)c1ccc(OCCC2CCOCC2)cc1	cell-free assay, competition with immobilised ligand	1 µM	100%
